Values belong to the compound of their own block, whether it stands above or below them. Calls of active or inactive are those of the source. No cut-off for these calls is given here.
What was measured:
Format in all cases: cell-based
[1] = target: T1, Polyunsaturated fatty acid 5-lipoxygenase (Rattus norvegicus) (UniProt P12527); assay: Compound was evaluated for the inhibition of rat basophilic leukemia-1 (RBL-1) 5-Lipoxygenase at 33 uM
T1 sequence (whole entry): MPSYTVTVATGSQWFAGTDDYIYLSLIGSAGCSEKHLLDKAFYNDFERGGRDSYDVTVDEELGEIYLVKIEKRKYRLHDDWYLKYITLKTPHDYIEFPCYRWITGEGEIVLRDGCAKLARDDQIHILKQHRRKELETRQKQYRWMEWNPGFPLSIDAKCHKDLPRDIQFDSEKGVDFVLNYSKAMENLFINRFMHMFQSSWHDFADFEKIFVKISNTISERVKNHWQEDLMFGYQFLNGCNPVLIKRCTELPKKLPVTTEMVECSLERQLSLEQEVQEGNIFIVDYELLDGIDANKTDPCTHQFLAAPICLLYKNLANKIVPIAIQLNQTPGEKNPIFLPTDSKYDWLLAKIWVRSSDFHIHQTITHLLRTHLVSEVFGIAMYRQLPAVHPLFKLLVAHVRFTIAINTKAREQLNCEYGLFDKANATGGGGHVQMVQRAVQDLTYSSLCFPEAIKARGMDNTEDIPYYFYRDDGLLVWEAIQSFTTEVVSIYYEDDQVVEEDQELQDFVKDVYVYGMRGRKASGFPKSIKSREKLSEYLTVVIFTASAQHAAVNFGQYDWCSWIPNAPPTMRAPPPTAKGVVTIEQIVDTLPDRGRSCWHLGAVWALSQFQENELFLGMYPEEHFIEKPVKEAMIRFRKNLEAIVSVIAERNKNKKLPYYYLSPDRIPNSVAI
How it was run: (§1)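 Enzyme source: 20000g supernatant of sonicated RBL-1 cells (1.5 × 10⁶ cell equivalents) in pH 6.8 BES/PIPES buffer with EDTA, CaCl₂ and NaCl. Compound or 2% DMSO vehicle preincubated 20 min at 37 °C. Reaction started with 66 μM arachidonic acid carrying [¹⁴C] tracer and run 5 min. Acid stop, ether extraction, then TLC. [¹⁴C]5-HETE counted and corrected by [³H]-5-HETE recovery.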

[2] = target: T1, Polyunsaturated fatty acid 5-lipoxygenase (Rattus norvegicus); assay: Inhibition of rat basophilic leukemia-1 (RBL-1) 5-Lipoxygenase at 100 uM; how it was run: as §1
[3] = target: T1, Polyunsaturated fatty acid 5-lipoxygenase (Rattus norvegicus); assay: Compound was evaluated for the inhibition of rat basophilic leukemia-1 (RBL-1) 5-Lipoxygenase at 30 uM; how it was run: as §1
[4] = target: T2, Polyunsaturated fatty acid 5-lipoxygenase (Rattus norvegicus, UniProt P12527); assay: Inhibition of rat basophilic leukemia-1 (RBL-1) 5-lipoxygenase
T2 sequence (P12527 whole entry): T1 sequence (whole entry)
How it was run: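 Enzyme source: 20000g supernatant of sonicated RBL-1 cells (1.5 × 10⁶ cell equivalents) in pH 6.8 BES/PIPES buffer with EDTA, CaCl₂ and NaCl. Compound or 2% DMSO vehicle preincubated 20 min at 37 °C. Acid stop, ether extraction, then TLC. [¹⁴C]5-HETE counted and corrected by [³H]-5-HETE recovery.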

[5] = target: T2, Polyunsaturated fatty acid 5-lipoxygenase; assay: (§2) Compound was evaluated for the inhibition of rat basophilic leukemia-1 (RBL-1) 5-Lipoxygenase at 100 uM; NS = no significant activity; how it was run: as §1
[6] = target: T1, Polyunsaturated fatty acid 5-lipoxygenase (Rattus norvegicus); assay: as §2; how it was run: as §1
[7] = target: T1, Polyunsaturated fatty acid 5-lipoxygenase (Rattus norvegicus); assay: Compound was evaluated for the inhibition of rat basophilic leukemia-1 (RBL-1) 5-Lipoxygenase at 300 uM; how it was run: as §1
[8] = target: T1, Polyunsaturated fatty acid 5-lipoxygenase (Rattus norvegicus); assay: Compound was evaluated for the inhibition of rat basophilic leukemia-1 (RBL-1) 5-Lipoxygenase at 75 uM; how it was run: as §1
[9] = target: T1, Polyunsaturated fatty acid 5-lipoxygenase (Rattus norvegicus); assay: Compound was evaluated for the inhibition of rat basophilic leukemia-1 (RBL-1) 5-Lipoxygenase at 10 uM; how it was run: as §1
[10] = target: T1, Polyunsaturated fatty acid 5-lipoxygenase (Rattus norvegicus); assay: Compound was evaluated for the inhibition of rat basophilic leukemia-1 (RBL-1) 5-Lipoxygenase at 40 uM; how it was run: as §1

SMILES: CCCCCC1/C=C/C#CCCCCCCCCCC(=O)O1 (stereo not given)
- inhibition [1]: 16%

SMILES: CCCCCC1/C=C/C=C\CCCCCCCCCC(=O)O1 (stereo not given)
- inhibition [2]: 42%

SMILES: CCCCCC/C=C/C#CCCCCCCCCC(=O)O
- inhibition [3]: 33%

SMILES: CCCCC[C@@H](/C=C/C=C\C/C=C\C/C=C\CCCC(=O)OC)OC(C)=O
- IC50 [4]: 7.2 µM

SMILES: CCCCC/C=C\C/C=C\C/C=C\C=C\C(O)CCCC(=O)O (stereo not given)
- IC50 [4]: 77 µM

SMILES: CCCCCC(O)C#C/C=C/CCCCCCCCCC(=O)O (stereo not given)
- inhibition [2]: 30%

SMILES: CCCCC[C@H](O)/C=C/C=C\C/C=C\C/C=C\CCCC(=O)OC
- IC50 [4]: 64 µM

SMILES: CCCCC/C=C\C/C=C\C/C=C\C=C\C1CCCC(=O)O1 (stereo not given)
- IC50 [4]: 23 µM

SMILES: CCCCCC(O)/C=C/C#CCCCCCC(=O)O (stereo not given)
- inhibition [6]: inactive

SMILES: CCCCCC(O)C#CC#CCCCCCCCCCC(=O)O (stereo not given)
- IC50 [4]: 27 µM

SMILES: CCCCC[C@@H](/C=C/C=C\C/C=C\C/C=C\CCCC(=O)O)OC(C)=O
- IC50 [4]: 17 µM

SMILES: CCCCCC(O)CC/C=C\CCCCCCCCCC(=O)O (stereo not given)
- inhibition [8]: 36%

SMILES: CCCCCC(O)/C=C/C#CCCCCCCCCCC(=O)O (stereo not given)
- IC50 [4]: 66 µM

SMILES: CCCCCCC(O)/C=C/C#CCCCCCCCCCC(=O)O (stereo not given)
- IC50 [4]: 32 µM

SMILES: O=C(O)CCCCCCCCCC#C/C=C/C(O)CC1CCCC1 (stereo not given)
- IC50 [4]: 82 µM

SMILES: CCCC(O)/C=C/C#CCCCCCCCCCC(=O)O (stereo not given)
- IC50 [4]: 260 µM

SMILES: O=C(O)CCCCCCCCCC#C/C=C/C(O)CCCCC(=O)O (stereo not given)
- inhibition [6]: inactive

SMILES: CCCCCC(O)c1cccc(OCCCCCCCC(=O)O)c1 (stereo not given)
- inhibition [2]: 23%

SMILES: CCCC(O)/C=C/C#CCCCCCCCCC(=O)O (stereo not given)
- inhibition [7]: 46%

SMILES: CCCCC[C@H](O)/C=C/C=C\C/C=C\C/C=C\CCCCCC(=O)OC
- IC50 [4]: 6.5 µM

SMILES: CCCCC[C@H](O)/C=C/C=C\C/C=C\C=C\C(O)CCCC(=O)O (stereo not given in full)
- IC50 [4]: 270 µM

SMILES: CCCCCC(/C=C/C#CCCCCCCCCCC(=O)O)OC(C)=O (stereo not given)
- inhibition [2]: 40%

SMILES: CCCCC[C@H](O)/C=C/C=C\C/C=C\C=C\C1CCCC(=O)O1 (stereo not given in full)
- IC50 [4]: 25 µM

SMILES: CCCCC[C@H](O)CCCCCCCCCCCCCC(=O)O
- inhibition [6]: inactive

SMILES: CCCCCC(O)/C=C/C#CCCCCCCCCCC(=O)N(CC)CC (stereo not given)
- inhibition [3]: 49%

SMILES: CCCCCC(=O)/C=C/C=C\C/C=C\C/C=C\CCCC(=O)O
- IC50 [4]: 26 µM

SMILES: COC(=O)CCCCC(O)/C=C/C#CCCCCCCCCCC(=O)O (stereo not given)
- inhibition [2]: 22%

SMILES: CCCCCC(O)/C=C/C#CCCCCC(=O)O (stereo not given)
- inhibition [6]: inactive

SMILES: CCCCCC/C=C/C#CCCCCCCCCCC(=O)O
- inhibition [2]: 48%

SMILES: CCCCCC(O)/C=C/C#CCCCCCCCCCCC(=O)O (stereo not given)
- inhibition [3]: 24%

SMILES: CCCCC[C@@H](/C=C/C=C\C/C=C\C/C=C\CCCC(=O)O)OO
- IC50 [4]: 3.4 µM

More lines, now with the values ahead:

- IC50 [4]: 76 µM
SMILES: CCCCCC(/C=C/C=C\CCCCCCCCCC(=O)O)OC(C)=O (stereo not given)

- inhibition [2]: 44%
SMILES: CCCCCC(O)/C=C\C=C/CCCCCCCCCC(=O)O (stereo not given)

- IC50 [5]: Not Active
SMILES: CCCCCC(O)/C=C/C=C/CCCCC(=O)O (stereo not given)

- IC50 [4]: 160 µM
SMILES: CCCC(O)/C=C/C=C/CCCCCCCCCC(=O)O (stereo not given)

- inhibition [3]: 33%
SMILES: CCCCCC(O)/C=C/C=C/CCCCCCCCCC(=O)O (stereo not given)

- inhibition [2]: 16%
SMILES: CCCCCC/C=C/C=C\CCCCCCCCCC(=O)O

- inhibition [7]: 34%
SMILES: CCCCC[C@H](O)/C=C/C=C\CCCCCCCC(=O)OC

- IC50 [4]: 26 µM
SMILES: CCCCC[C@H](O)/C=C/C=C\CCCCCCCCCC(=O)O

- inhibition [2]: 17%
SMILES: CCCCCC(O)/C=C/C=C/CCCCCC(=O)O (stereo not given)

- IC50 [4]: 61 µM
SMILES: O=C(O)CCCCCCCCC/C=C/C=C/C(O)CC1CCCC1 (stereo not given)

- inhibition [7]: 34%
SMILES: CCCCC[C@H](O)/C=C/C=C\CCCCCCCCCC(=O)OC

- inhibition [3]: 41%
SMILES: CCCCCC(O)/C=C/C=C/CCCCCCCCCCC(=O)O (stereo not given)

- IC50 [4]: 35 µM
SMILES: CCCCCC(O)/C=C/C=C\CCCCCCCCCC(=O)O (stereo not given)

- inhibition [2]: 46%
SMILES: O=C(O)CCCCCCCCC/C=C\C=C\C(O)CCCCCO (stereo not given)

- inhibition [9]: 24%
SMILES: CCCCCC(O)/C=C/C=C/CCCCCCC(=O)O (stereo not given)

- inhibition [10]: 49%
SMILES: CCCCCCC(O)/C=C/C=C/CCCCCCCCCC(=O)O (stereo not given)

- inhibition [2]: 24%
SMILES: CCCCCC(O)/C=C/C#CCCCCCCCC(=O)O (stereo not given)

- inhibition [2]: 39%
SMILES: CCCCCC(O)/C=C/C=C/CCCCCCCCC(=O)O (stereo not given)

- IC50 [4]: 7.3 µM
SMILES: CCCCC[C@H](O)/C=C/C=C\C/C=C\C/C=C\CCCC(=O)O [ICOMUCRET]

- IC50 [4]: 77 µM
SMILES: CCCCC[C@H](O)/C=C\C=C/C/C=C\CCCCCCC(=O)O

- IC50 [4]: 29 µM
SMILES: CCCCC[C@H](O)/C=C/C=C\C/C=C/CCCCC(=O)O

- inhibition [2]: 18%
SMILES: CCCCCC(O)/C=C/C#CCCCCCCC(=O)O (stereo not given)

- inhibition [2]: 31%
SMILES: COC(=O)CCCCC(O)/C=C/C=C/CCCCCCCCCC(=O)O (stereo not given)

- IC50 [4]: 73 µM
SMILES: CCCCCC(O)/C=C/C#CCCCCCCCCC(=O)O (stereo not given)

- IC50 [4]: 62 µM
SMILES: CCCCC[C@H](O)/C=C/C=C\C/C=C\C/C=C\CCCCCC(=O)O

- IC50 [4]: 55 µM
SMILES: CCCCCC(=O)/C=C/C=C\CCCCCCCCCC(=O)O

- IC50 [4]: 82 µM
SMILES: CCCCC[C@H](O)/C=C/C=C\CCCCCCCC(=O)O

- inhibition [3]: 39%
SMILES: CCCCC[C@H](O)/C=C/C=C\CCCCCCCCCC(=O)N(CC)CC

- IC50 [4]: 58 µM
SMILES: CCCCCC(O)/C=C\C=C\CCCCCCCCCC(=O)O (stereo not given)
